Assay results collected from several papers.
Each line is one published result; the experiments were not run side by side.
EGFR: Epidermal growth factor receptor (EGFR, Homo sapiens, UniProt P00533)
EGFR L861Q: Epidermal growth factor receptor (EGFR, Homo sapiens, UniProt P00533, L861Q)
EGFR L858R/T790M: Epidermal growth factor receptor (EGFR, Homo sapiens, UniProt P00533, L858R/T790M)
EGFR T790M: Epidermal growth factor receptor (EGFR, Homo sapiens, UniProt P00533, T790M)
EGFR del747-752/P753S: Epidermal growth factor receptor (EGFR, Homo sapiens, UniProt P00533, del747-752/P753S)
EGFR L858R: Epidermal growth factor receptor (EGFR, Homo sapiens, UniProt P00533, L858R)

Compound | target | assay | setting | endpoint | result
CN(c1nccc(-c2cnn3ncccc23)n1)C1CC1 | EGFR | binding | 1 µM | remaining binding | 100%
CC/C(=N\NC(=O)NCc1cccc(O)c1)c1ccc(O)c(C)c1O | EGFR L861Q | enzyme activity, inhibitor | 0.1 µM | inhibition | 0.4%
O=C(Nc1cccc(Nc2cc(Nc3cccc(C(F)(F)F)c3)ncn2)c1)C1CC1 | EGFR | cell-free assay | 0.5 µM | remaining signal | 5.82%
CN(C)c1nccc(-c2cnc3ncccn23)n1 | Epidermal growth factor receptor (EGFR, Homo sapiens, UniProt P00533, del746-750) | binding | 1 µM | remaining binding | 60%
C=CC(=O)Nc1cc(Nc2nc(N3CCc4sccc4C3)c3cccnc3n2)c(OC)cc1N(C)CCN(C)C | EGFR L858R/T790M | enzyme activity, inhibitor, ELISA | 0.1 µM | inhibition | 19.2%
COc1cc2ncnc(Nc3ccc(Oc4ccccc4)cc3C)c2cc1OC | EGFR L861Q | enzyme activity, inhibitor | 1 µM | inhibition | 76%
C=C(Cl)C(=O)Nc1cc(Nc2nc(Nc3cnn(C)c3)c3sccc3n2)c(OC)cc1N1CCN(C)CC1 | EGFR L858R/T790M | enzyme activity, inhibitor, ELISA | 0.1 µM | inhibition | 54.1%
Oc1cccc(-c2nc(N3CCOCC3)c3oc4ncccc4c3n2)c1 | EGFR | cell-free assay | 0.5 µM | remaining signal | 83.8%
O=C(NCc1ncc(C(F)(F)F)cc1Cl)c1ccc2c(c1)C1(CCS(=O)(=O)CC1)[C@H](C1CC1)N2S(=O)(=O)c1ccc(F)cc1 | Epidermal growth factor receptor (EGFR, Homo sapiens, UniProt P00533, A750P/del747-749) | cell-free assay, competition with immobilised ligand | 1 µM | remaining binding | 97%
Cc1ccc(C(=O)Nc2ccc(CN3CCN(C)CC3)c(C(F)(F)F)c2)cc1C#Cc1cnc2cccnn12 | EGFR T790M | cell-free assay | 23.5 nM | remaining signal | 94%
COc1cc2ncnc(Nc3ccc(Oc4ccccc4)c(C)c3C)c2cc1OC | EGFR | enzyme activity, inhibitor | 1 µM | inhibition | 91%
C[C@H]1CCN(c2nccc(-c3cnn4ncccc34)n2)C1 | EGFR T790M | binding | 1 µM | remaining binding | 76%
Nc1ncnc2occ(-c3ccc(NC(=O)Nc4cc(C(F)(F)F)ccc4F)cc3)c12 | Epidermal growth factor receptor (EGFR, Homo sapiens, UniProt P00533, del747-750/T751S) | cell-free assay | 20 µM | remaining signal | 27%
N[C@H]1CCN(c2nccc(-c3cnn4ncccc34)n2)C1 | Epidermal growth factor receptor (EGFR, Homo sapiens, UniProt P00533, del752-759) | binding | 1 µM | remaining binding | 88%
Cc1cc(NC(=O)c2cccc3cc(-c4cccc5[nH]nc(N)c45)ccc23)ccc1F | EGFR L858R/T790M | enzyme activity, inhibitor | 0.1 µM | activity vs control | 103%
FC(F)(F)c1ccc2c(c1)nc(-c1cccnc1)n2C1CC1 | EGFR del747-752/P753S | cell-free assay, competition with immobilised ligand | 1 µM | remaining binding | 100%
c1nc2c(Nc3ccc4c(c3)OCCO4)nc(Nc3ccc4c(c3)OCCO4)nc2[nH]1 | EGFR | enzyme activity, inhibitor | 10 µM | activity vs control | 3.5%

Compound | target | assay | setting | endpoint | result
O=C1Nc2ccc(Cl)cc2C1=Cc1cc(Cl)c(O)c(Cl)c1 | EGFR | cell-free assay | 0.5 µM | remaining signal | 93.5%
CO[C@@H](C)c1c(Nc2ccc([C@@H](N(C)C(=O)C3CCS(=O)(=O)CC3)C(F)(F)F)cc2)cnc2cc(Cl)nn12 | EGFR T790M | cell-free assay, competition with immobilised ligand | 1 µM | remaining binding | 100%
COc1cc(-c2cc(-c3ccc(N4CCNCC4)cc3)cnc2N)cc(OC)c1OC | EGFR L861Q | enzyme activity, inhibitor | 0.1 µM | inhibition | 6%
Cc1ccc(NC(=O)c2ccc(C)c(C(F)(F)F)c2)cc1C#Cc1nn(C2CCC(O)CC2)c2ncnc(N)c12 (stereo not drawn) | EGFR L861Q | cell-free assay | 10 µM | remaining signal | 0%
CC(C)[C@@H]1NC(=O)[C@H](CCCNC(=N)N)NC(=O)[C@H](Cc2ccc(O)cc2)NC(=O)[C@H](C(C)C)NC(=O)[C@H](C(C)C)NC(=O)[C@H](CCCNC(=N)N)NC(=O)[C@H](CC(=O)O)NC(=O)[C@H](CC(=O)O)NC(=O)[C@H](C)NC(=O)[C@H](Cc2ccc(O)cc2)NC(=O)[C@H](Cc2ccc(O)cc2)NC(=O)[C@H](Cc2ccccc2)NC(=O)[C@@H](Cc2ccc(O)cc2)NC(=O)CSC[C@@H](C(=O)NCC(N)=O)NC(=O)[C@H](C)NC1=O | EGFR | binding, SPR |  | kon | 166000 M⁻¹ s⁻¹
CNC(=O)Nc1ccc2c(c1)[C@@]1(CC2)OC(=O)N(CC(=O)N(Cc2ccc(F)cc2)[C@@H](C)C(F)(F)F)C1=O | EGFR del747-752/P753S | cell-free assay, competition with immobilised ligand | 1 µM | remaining binding | 85%
CC(C)(C)c1nc2c(s1)c1nc(N)ncc1c1ccc(NS(=O)(=O)c3c(F)cccc3F)c(F)c12 | EGFR | enzyme activity, inhibitor, radiometric | 1 µM | remaining activity | 104%
Cc1cnc(NC2CCOCC2)nc1-n1cnc(C(=O)NC(CN)c2cc(F)cc(Cl)c2)c1 (stereo not drawn) | EGFR L858R | enzyme activity, inhibitor, radiometric | 1 µM | remaining activity | 112%
CCC(=O)N[C@H]1CC[C@@H](C(=O)N(C)c2ccc(-c3nc4ccccc4o3)cc2)C1 | EGFR del747-752/P753S | cell-free assay, competition with immobilised ligand | 1 µM | remaining binding | 79%
C=CC(=O)Nc1cc(Nc2nc(N3CCc4sccc4C3)c3cccnc3n2)c(OC)cc1N1CCOCC1 | EGFR L858R/T790M | enzyme activity, inhibitor, ELISA | 0.1 µM | inhibition | 23.5%
Cc1nc(Cc2cccc(C(F)(F)F)c2)sc1-c1ccc(C(N)=O)nc1 | Epidermal growth factor receptor (EGFR, Homo sapiens, UniProt P00533, G719C) | cell-free assay, competition with immobilised ligand | 1 µM | remaining binding | 94%
O=C(Nc1cnn(-c2csc(C(=O)NC3COC3)c2)c1)Nc1ccccc1Cl | EGFR | enzyme activity, inhibitor | 5 µM | remaining activity | 99.7%
NS(=O)(=O)c1cc(NC(=O)C2(c3ccccc3Cl)CC2)ccc1Oc1cccc(Cl)c1 | Epidermal growth factor receptor (EGFR, Homo sapiens, UniProt P00533, G719S) | cell-free assay, competition with immobilised ligand | 1 µM | remaining binding | 98%
COc1ccnn2ncc(-c3ccnc(N(C)C)n3)c12 | EGFR T790M | binding | 1 µM | remaining binding | 100%
CC(C)[C@@H]1NC(=O)[C@H](CCCNC(=N)N)NC(=O)[C@H](Cc2ccc(O)cc2)NC(=O)[C@H](C(C)C)NC(=O)[C@H](C(C)C)NC(=O)[C@H](CCCNC(=N)N)NC(=O)[C@H](CC(=O)O)NC(=O)[C@H](CC(=O)O)NC(=O)CCNC(=O)[C@H](Cc2ccc(O)cc2)NC(=O)[C@H](Cc2ccc(O)cc2)NC(=O)[C@H](Cc2ccccc2)NC(=O)[C@@H](Cc2ccc(O)cc2)NC(=O)CSC[C@@H](C(=O)NCC(N)=O)NC(=O)CCNC1=O | EGFR | binding, SPR |  | kon | 258000 M⁻¹ s⁻¹
CSc1cccnc1N1CCN(Cc2nc3ccccc3[nH]2)CC1 | EGFR L858R | cell-free assay, competition with immobilised ligand | 1 µM | remaining binding | 100%
